ChEMBL document CHEMBL1127460, “Cancer chemopreventive 3-substituted-4-oxoretinoic acids” (J Med Chem, 1994)

Experiments:
[1] = target: T1, Ornithine decarboxylase (Mus musculus) (UniProt P00860); assay: Inhibition of TPA-induced ODC activity as percentage of the average no. of papillomas / mouse in groups of control mice was determined using papilloma assay; type: functional; parameters: concentration or dose not given beside the values
T1 sequence (whole entry): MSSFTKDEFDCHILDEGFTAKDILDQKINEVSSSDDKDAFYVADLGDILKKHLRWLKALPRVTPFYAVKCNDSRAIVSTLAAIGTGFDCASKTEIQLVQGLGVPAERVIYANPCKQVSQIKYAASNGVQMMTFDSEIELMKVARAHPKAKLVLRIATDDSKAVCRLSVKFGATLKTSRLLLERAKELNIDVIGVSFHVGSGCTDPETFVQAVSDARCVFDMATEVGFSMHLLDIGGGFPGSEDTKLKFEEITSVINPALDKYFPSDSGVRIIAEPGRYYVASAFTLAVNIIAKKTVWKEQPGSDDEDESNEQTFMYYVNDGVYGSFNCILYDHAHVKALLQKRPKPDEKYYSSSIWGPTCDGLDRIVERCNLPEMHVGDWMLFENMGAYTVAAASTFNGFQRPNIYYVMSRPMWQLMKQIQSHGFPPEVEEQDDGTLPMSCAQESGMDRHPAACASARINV
Summary of the method: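 CD-1 female mice, shaved skin, initiated once with 51.2 μg DMBA in 0.2 mL acetone. From two weeks later, TPA 2 nmol in acetone twice weekly to the same area for 12–15 weeks. Tumors per mouse counted at the end, 10–15 mice per group. Group averages are expressed as a percentage of controls and averaged across experiments.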

[2] = target: T1, Ornithine decarboxylase (Mus musculus); assay: In vivo inhibition of ornithine de-carboxylase (ODC) activity induced by 12-0-tetradecanoylphorbol 13-acetate (TPA) in mouse skin; type: functional, organism-based
Summary of the method: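 Mouse-skin assay of TPA induction of ornithine decarboxylase, after Verma et al. Retinoid-treated groups are compared with TPA-induced controls. ODC activity is expressed as a percentage of control-group activity and averaged over the stated number of tests.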

| Structure (SMILES) | Control [1] [%] | Average [2] [%] |
| --- | --- | --- |
| COC(=O)/C=C(C)/C=C/C=C(C)/C=C/C1=C(C)C(=O)C(C)CC1(C)C (stereo unspecified) | 27 | 28 |
| CC1=C(/C=C/C(C)=C/C=C/C(C)=C/C(=O)O)C(C)(C)CC(C)(C)C1=O | 25 | 26 |
| COC(=O)/C=C(C)/C=C/C=C(C)/C=C/C1=C(C)C(=O)C(C)(C)CC1(C)C | 22 | 22 |
| C=CCC1CC(C)(C)C(/C=C/C(C)=C/C=C/C(C)=C/C(=O)O)=C(C)C1=O (stereo unspecified) | 47 | 68 |
| CC1=C(/C=C/C(C)=C/C=C/C(C)=C/C(=O)O)C(C)(C)CCC1 | 16 | 8 |
| CC1=C(/C=C/C(C)=C/C=C/C(C)=C/C(=O)Nc2ccc(O)cc2)C(C)(C)CCC1 | 89 | 60 |
| CCC1CC(C)(C)C(/C=C/C(C)=C/C=C/C(C)=C/C(=O)O)=C(C)C1=O (stereo unspecified) | 57 | 40 |
| CC1=C(/C=C/C(C)=C/C=C/C(C)=C/C(=O)O)C(C)(C)CC(C)C1=O (stereo unspecified) | 29 | 26 |
| CC1=C(/C=C/C(C)=C/C=C/C(C)=C/C(=O)O)C(C)(C)CCC1=O (stereo in doubt; 3a) | 39 | 17 |
| C#CCC1CC(C)(C)C(/C=C/C(C)=C/C=C/C(C)=C/C(=O)O)=C(C)C1=O (stereo unspecified) | 64 | 47 |
| COC(=O)/C=C(C)/C=C/C=C(C)/C=C/C1=C(C)C(=O)CCC1(C)C | 25 | 18 |

The remaining lines, values ahead:

| Control [1] [%] | Average [2] [%] | Structure (SMILES) |
| --- | --- | --- |
| 39 | 23 | CC1=C(/C=C/C(C)=C/C=C/C(C)=C/C(=O)O)C(C)(C)CC(C/C=C/c2ccccc2)C1=O (stereo unspecified) |
| 20 | 31 | COC(=O)/C=C(C)/C=C/C=C(C)/C=C/C1=C(C)C(=O)C(C/C=C/c2ccccc2)CC1(C)C (stereo unspecified) |
| 40 | 34 | C#CCC1CC(C)(C)C(/C=C/C(C)=C/C=C/C(C)=C/C(=O)OC)=C(C)C1=O (stereo unspecified) |
| 78 | 56 | COC(=O)/C=C(C)/C=C/C=C(C)/C=C/C1=C(C)C(=O)C(Cc2ccccc2)CC1(C)C (stereo unspecified) |
| 42 | 56 | C=CCC1CC(C)(C)C(/C=C/C(C)=C/C=C/C(C)=C/C(=O)OC)=C(C)C1=O (stereo unspecified) |
| 38 | 34 | CC1=C(/C=C/C(C)=C/C=C/C(C)=C/C(=O)O)C(C)(C)CC(Cc2ccccc2)C1=O (stereo unspecified) |
| 68 | 31 | CCC1CC(C)(C)C(/C=C/C(C)=C/C=C/C(C)=C/C(=O)OC)=C(C)C1=O (stereo unspecified) |
